ChEMBL document CHEMBL3856184, “Tyrosol and hydroxytyrosol derivatives as antitrypanosomal and antileishmanial agents” (Eur J Med Chem, 2016)

How the values were obtained:
[1] = Cytotoxicity against human MRC5 cells assessed as inhibition of cell proliferation measured after 72 hrs by MTT assay; format: toxicity, cell-based
Outline: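 SV-40 transformed fetal lung fibroblasts kept in DMEM with 10% hiFBS and penicillin/streptomycin at 37 °C, 5% CO₂. Cells trypsinized, seeded at 4 x 10⁴ cell/ml and exposed to increasing concentrations for 72 h at 37 °C. Viability read by colorimetric MTT. EC₅₀ taken as the concentration reducing growth by 50% versus untreated cells.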

[2] = system: Trypanosoma brucei brucei; assay: Antitrypanosomal activity against bloodstream form of Trypanosoma brucei brucei S16 assessed as inhibition of proliferation measured after 72 hrs by alamarBlue assay; format: functional; conditions: S16, 72 h
Outline: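 Bloodstream forms cultured in HMI-9 with 10% hiFBS at 37 °C, 5% CO₂. Seeded at 1 × 10⁴ per mL with increasing compound concentrations for 72 h under the same conditions. Proliferation read by alamarBlue fluorescence, excitation 550 nm and emission 590 nm.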

[3] = Selectivity index, ratio of IC50 for human MRC5 cells to IC50 for bloodstream form of Trypanosoma brucei brucei S16; format: toxicity, cell-based; conditions: read-out: Ratio IC50
[4] = system: Trypanosoma brucei brucei; assay: Potency index, ratio of IC50 for hydroxytyrosol to IC50 for test compound against bloodstream form of Trypanosoma brucei brucei S16; format: functional
[5] = system: Leishmania donovani; assay: Antileishmanial activity against Leishmania donovani MHOM/ET/67/HU3 axenic amastigotes at 20 uM after 72 hrs by resazurin-based assay relative to control; format: functional; conditions: MHOM/ET/67/HU3, 72 h
Outline: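 Axenic amastigotes grown in Schneider medium with 20% hiFBS, pH 5.4, 37 °C, 5% CO₂. 10⁶ parasites/ml exposed to a single 20 μM concentration for 72 h at 37 °C. Viability read by resazurin assay, reported as percent inhibition.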

[6] = system: Leishmania donovani; assay: Antileishmanial activity against Leishmania donovani MHOM/ET/67/HU3 intracellular amastigotes infected in human THP1 cells after 72 hrs by luciferase coupled luminescence assay; format: functional, cell-based; conditions: MHOM/ET/67/HU3, THP-1, 72 h
Outline: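 Luciferase-expressing parasite line. THP-1 cells differentiated with 20 ng/mL PMA for 48 h, then 24 h in fresh medium, seeded at 3x10⁴ macrophages/well and infected with late-stage promastigotes at a macrophage:parasite ratio of 1:10. Infected cultures exposed to a range of concentrations in RPMI 1640 with 10% hiFBS at 37 °C, 5% CO₂ for 72 h, then lysed. Luminescence read as intracellular parasite growth.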

[7] = system: Trypanosoma brucei brucei; assay: Potency index, ratio of IC50 for tyrosol to IC50 for test compound against bloodstream form of Trypanosoma brucei brucei S16; format: functional
[8] = system: Trypanosoma brucei rhodesiense; assay: Antitrypanosomal activity against Trypanosoma brucei rhodesiense; format: functional
[9] = Selectivity index, ratio of IC50 for human MRC5 cells to IC50 for intracellular amastigotes of Leishmania donovani MHOM/ET/67/HU3 infected in human THP1 cells; format: toxicity, cell-based; conditions: read-out: Ratio IC50
[10] = system: Leishmania donovani; assay: Potency index, ratio of IC50 for tyrosol to IC50 for test compound against intracellular amastigotes of Leishmania donovani MHOM/ET/67/HU3 infected in human THP1 cells; format: functional, THP-1

SMILES | IC50 [2] [µM] | IC50 [6] [µM] | IC50 [8] [µM] | IC50 at 72 h [1] [µM] | selectivity ratio [3] | Ratio IC50 [4] | inhibition at 20 µM [5] [%] | Ratio IC50 [7] | selectivity ratio [9] | Ratio IC50 [10]
CCCCCCCCCCCCSCCc1ccc(OCc2ccccc2)c(OCc2ccccc2)c1 | > 10 | – | – | > 50 | > 5 | 5 | – | – | – | –
CC(=O)OCCc1ccc(O)cc1 | 79.4 | – | – | 114 | 1.4 | – | 28 | 0.13 | – | –
CCCCCCCCCC(=O)NCCc1ccc(O)c(O)c1 | > 10 | – | – | > 50 | > 5 | 5 | – | – | – | –
CCCCCCCCCC(=O)OCCc1ccc2c(c1)OCO2 | > 10 | – | – | > 50 | > 5 | >5 | – | – | – | –
O=S(=O)([O-])Oc1ccc(CCO)cc1.[K+] | 41.6 | – | – | 106 | 2.6 | – | 36 | 0.16 | – | –
CCCCCCCCCCCC(=O)NCCc1ccc(O)c(O)c1 | 8.74 | – | – | > 50 | > 5 | 5 | – | – | – | –
C[C@@H]1[C@H](O)[C@@H](C)/C=C/C=C/C=C/C=C/C=C/C=C/C=C/[C@H](O[C@@H]2O[C@H](C)[C@@H](O)[C@H](N)[C@@H]2O)C[C@@H]2O[C@](O)(C[C@@H](O)C[C@@H](O)[C@H](O)CC[C@@H](O)C[C@@H](O)CC(=O)O[C@H]1C)C[C@H](O)[C@H]2C(=O)O [AMPHOTERICIN B] | – | 0.1 | – | – | – | – | – | – | – | –
NCCc1ccc(O)c(O)c1 [DOPAMINE] | > 10 | – | – | 68.9 | 7 | 5 | – | – | – | –
CCCCCCCCCCCCSCCc1ccc(OCc2ccc(OC)cc2)c(OCc2ccc(OC)cc2)c1 | > 10 | – | – | > 50 | > 5 | 5 | – | – | – | –
CCCCCCCCCC(=O)OCCc1ccc(O)c(O)c1 [HYDROXYTYROSOL DECANOATE] | 0.6 | 8.44 | – | 71.1 | 118 | 79 | 54 | – | 8.4 | –
CCCCCCCC(=O)OCCc1ccc(O)c(O)c1 | 9.6 | > 10 | – | 104 | 11 | 5 | 45 | – | 10.3 | –
CCCCCCCCCCCC(=O)OCCc1ccc2c(c1)OCO2 | > 10 | – | – | > 50 | > 5 | >5 | – | – | – | –
Cc1ccc(C(=O)Nc2ccc(S(=O)(=O)O)c3cc(S(=O)(=O)O)cc(S(=O)(=O)O)c23)cc1NC(=O)c1cccc(NC(=O)Nc2cccc(C(=O)Nc3cc(C(=O)Nc4ccc(S(=O)(=O)O)c5cc(S(=O)(=O)O)cc(S(=O)(=O)O)c45)ccc3C)c2)c1 [SURAMIN] | 0.038 | – | – | – | – | – | – | – | – | –
O=C(O)[C@H]1O[C@@H](Oc2ccc(CCO)cc2)[C@H](O)[C@@H](O)[C@@H]1O | 61.5 | – | – | 110 | 1.8 | – | 36 | 0.17 | – | –
CCCCCCCCCCOCCc1ccc(O)c(O)c1 | 1.29 | – | – | > 50 | > 38 | 37 | – | – | – | –
CCCCCCCCCCNC(=S)NCCc1ccc(O)c(O)c1 | 0.74 | – | – | 24.8 | 33 | 64 | – | – | – | –
CCCCCCCCCCCCCCCC(=O)OCCc1ccc(O)c(O)c1 [HYDROXYTYROSOL PALMITATE] | 2.43 | > 10 | – | > 50 | > 21 | 20 | 52 | – | – | –
CCCC(=O)OCCc1ccc(O)c(O)c1 [HYDROXYTYROSOL BUTANOATE] | 9.4 | > 10 | – | 71.5 | 8 | 5 | 48 | – | 7.1 | –
Oc1ccc(CCN=C=S)cc1O | 9.87 | – | – | 21.1 | 2 | 5 | – | – | – | –
CCCCCC(=O)OCCc1ccc(O)cc1 | 59.1 | > 10 | – | 166 | 2.8 | – | 44 | 0.16 | 16.6 | 1
CCCCCCCCCCOCCc1ccc(OCc2ccccc2)c(OCc2ccccc2)c1 | > 10 | – | – | > 50 | > 5 | >5 | – | – | – | –

Continued, in another order:

IC50 [2] [µM] | IC50 [6] [µM] | IC50 [8] [µM] | SMILES | IC50 at 72 h [1] [µM] | selectivity ratio [3] | Ratio IC50 [4] | inhibition at 20 µM [5] [%] | Ratio IC50 [7] | selectivity ratio [9] | Ratio IC50 [10]
43.4 | > 10 | – | CC(=O)OCCc1ccc(O)c(O)c1 | > 50 | > 1 | 1 | 48 | – | – | –
0.36 | > 10 | – | CCCCCCCCCCCC(=O)OCCc1ccc(O)c(O)c1 | 38.1 | 101 to 106 | 132 | 56 | – | – | –
2.29 | > 10 | – | CCCCCCCCCCCCCC(=O)OCCc1ccc(O)c(O)c1 | > 50 | > 22 | 21 | 53 | – | – | –
0.63 | – | – | CCCCCCCCCCCCOCCc1ccc(O)c(O)c1 | 13.2 | 21 | 75 | – | – | – | –
> 10 | > 10 | > 15 | OCCc1ccc(O)cc1 [TYROSOL] | > 500 | > 5 | – | 50 | – | 5 | –
16.2 | – | – | CCCCCCCCCCCC(=O)OCCc1ccc(O)cc1 | 67.2 | 4.1 | – | 32 | 0.52 | – | –
56.8 | > 10 | – | CCCCCCCC(=O)OCCc1ccc(O)cc1 | 133 | 2.3 | – | 46 | 0.22 | 13.3 | 1
0.77 | – | – | CCCCCCCCCCCCNC(=S)NCCc1ccc(O)c(O)c1 | 2.96 | 4 | 62 | – | – | – | –
> 10 | – | – | CCCCCCCCCCOCCc1ccc(OCc2ccc(OC)cc2)c(OCc2ccc(OC)cc2)c1 | > 50 | > 5 | >5 | – | – | – | –
